Activity calls are given as the source filed them. The calls are words filed in the database; no cut-off is given here.
Tested on: Rattus norvegicus
Assay: Antifertility activity in po dosed pregnant female albino rat assessed as absence of implantation in both uterine horns on day 10 of pregnancy compound administered for 5 days
Type: functional
Conditions: not given
Method in brief: (§1)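 Mated rats of proven fertility; day 1 = sperm-positive vaginal smear. Compound macerated with gum acacia, given orally days 1-5, five animals per group; initial dose 20 mg/kg/day unless stated otherwise. Uterine horns examined on day 10; scored positive only when implantations totally absent in both horns.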

Row | SMILES | ED100 [mg/kg]
1 | COc1ccc2c(c1)OC(C)(C)C(c1ccc(Cl)cc1)=C2c1ccc(OCCN2CCCC2)cc1.Cl | 5
2 | COc1ccc(C2=C(c3ccccc3)C(C)(C)Oc3cc(OCCN4CCCC4)ccc32)cc1.Cl | 10
3 | COc1ccc2c(c1)OC[C@H](c1ccccc1)[C@H]2c1ccc(OCCN2CCCC2)cc1 (relative stereo) | 0.25
4 | CCC1(CC)Oc2cc(OC)ccc2C(c2ccc(OCCN3CCCC3)cc2)=C1c1ccccc1.Cl | 10
5 | COc1ccc2c(c1)OCC(c1ccccc1)=C2c1ccc(OCCN2CCCC2)cc1 | 0.15
6 | CC1(C)Oc2ccccc2C(c2ccc(OCCN3CCCC3)cc2)=C1c1ccccc1.Cl | 10
7 | COc1ccc2c(c1)OC(C)(C)C(c1ccccc1)=C2c1ccc(OCCN2CCCC2)cc1.Cl | 5
8 | COc1ccc2c(c1)OC(C)(C)[C@@H](c1ccccc1)[C@@H]2c1ccc(OCCN2CCCC2)cc1 [LEVORMELOXIFENE] | 0.25
9 | COc1ccc2c(c1)OC[C@H](c1ccccc1)[C@@H]2c1ccc(OCCN2CCCC2)cc1 (relative stereo) | 1
10 | CCC1(CC)Oc2cc(OC)ccc2[C@H](c2ccc(OCCN3CCCC3)cc2)[C@H]1c1ccccc1 | 5
11 | CCN(CC)CCOc1ccc(C2=C(c3ccccc3)C(C)(C)Oc3cc(OC)ccc32)cc1.Cl | 10

Tested on: Rattus norvegicus
Assay: Estrogenic activity in immature female rat assessed as mixture of leukocytes,epithelial cells and estrus smear with cornified cells at 10 mg/kg, po bid for 3 days
Type: functional, organism-based
Design: dose 10 mg/kg
Conditions: not given
Method in brief: (§2)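 Immature female rats, 25-30 g. Vaginal smear scored as + (leucocytes with epithelial cells), ++ (proestrus, nucleated or nucleated plus cornified cells) or +++ (estrus, cornified cells only). Estrone used as standard.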

Row | SMILES | Activity
12 | COc1ccc2c(c1)OC(C)(C)[C@@H](c1ccccc1)[C@@H]2c1ccc(OCCN2CCCC2)cc1 [LEVORMELOXIFENE] | Active
13 | CCC1(CC)Oc2cc(OC)ccc2[C@H](c2ccc(OCCN3CCCC3)cc2)[C@H]1c1ccccc1 | Active

Tested on: Rattus norvegicus
Assay: Estrogenic activity in immature female rat assessed as mixture of leukocytes, epithelial cells and proestrus smear with nucleated and cornified cells at 10 mg/kg, po bid for 3 days
Type: functional, organism-based
Design: dose 10 mg/kg
Conditions: Epithelial cell
Method in brief: as §2

Row | SMILES | Activity
14 | COc1ccc2c(c1)OC(C)(C)C(c1ccccc1)=C2c1ccc(O)cc1 | Active

Tested on: Rattus norvegicus
Assay: Estrogenic activity in immature female rat assessed as diestrus smear with leukocytes at 10 mg/kg, po bid for 3 days
Type: functional, organism-based
Design: dose 10 mg/kg
Conditions: not given
Method in brief: as §2

Row | SMILES | Activity
15 | CCC1(CC)Oc2cc(OC)ccc2C(c2ccc(OCCN3CCCC3)cc2)=C1c1ccccc1.Cl | Active
16 | COc1ccc2c(c1)OCC(c1ccccc1)=C2c1ccc(OCCN2CCCC2)cc1 | Active
17 | CCC1(CC)Oc2cc(OC)ccc2C(c2ccc(O)cc2)=C1c1ccccc1 | Active

Tested on: Rattus norvegicus
Assay: Estrogenic activity in immature female rat assessed as uterine weight on day 4 at 10 mg/kg, po bid for 3 days (reference value: 13.6 +/- 0.8 mg)
Type: functional
Conditions: not given

Row | SMILES | Activity [mg]
18 | COc1ccc2c(c1)OC[C@H](c1ccccc1)[C@H]2c1ccc(OCCN2CCCC2)cc1 (relative stereo) | 48.3
19 | CCC1(CC)Oc2cc(OC)ccc2C(c2ccc(OCCN3CCCC3)cc2)=C1c1ccccc1.Cl | 35.4
20 | COc1ccc2c(c1)OCC(c1ccccc1)=C2c1ccc(OCCN2CCCC2)cc1 | 37.4
21 | CCC1(CC)Oc2cc(OC)ccc2C(c2ccc(O)cc2)=C1c1ccccc1 | 39.2
22 | COc1ccc2c(c1)OC(C)(C)[C@@H](c1ccccc1)[C@@H]2c1ccc(OCCN2CCCC2)cc1 [LEVORMELOXIFENE] | 48.3
23 | CCC1(CC)Oc2cc(OC)ccc2[C@@H](c2ccc(O)cc2)[C@H]1c1ccccc1 (relative stereo) | 14.6
24 | CCC1(CC)Oc2cc(OC)ccc2[C@@H](c2ccc(OCCN3CCCC3)cc2)[C@H]1c1ccccc1 | 16.5
25 | COc1ccc2c(c1)OC[C@H](c1ccccc1)[C@@H]2c1ccc(OCCN2CCCC2)cc1 (relative stereo) | 50.6
26 | CCC1(CC)Oc2cc(OC)ccc2[C@H](c2ccc(OCCN3CCCC3)cc2)[C@H]1c1ccccc1 | 46.6
27 | COc1ccc2c(c1)OC(C)(C)C(c1ccccc1)=C2c1ccc(O)cc1 | 49.2
28 | COc1ccc2c(c1)OC(C)(C)[C@@H](c1ccccc1)[C@H]2c1ccc(OCCN2CCCC2)cc1 | 20.5
29 | CCN(CC)CCOc1ccc(C2=C(c3ccccc3)C(C)(C)Oc3cc(OC)ccc32)cc1.Cl | 42

Tested on: Rattus norvegicus
Assay: Estrogenic activity in immature female rat assessed as vaginal opening at 10 mg/kg, po bid for 3 days
Type: functional, organism-based
Design: dose 10 mg/kg
Conditions: not given
Method in brief: (§3)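 Immature female rats, 25-30 g, scored for presence or absence of vaginal opening. Failure to induce opening was taken as complete absence of estrogenic activity.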

Row | SMILES | Activity
30 | COc1ccc2c(c1)OC[C@H](c1ccccc1)[C@H]2c1ccc(OCCN2CCCC2)cc1 (relative stereo) | Active
31 | CCC1(CC)Oc2cc(OC)ccc2C(c2ccc(OCCN3CCCC3)cc2)=C1c1ccccc1.Cl | Active
32 | COc1ccc2c(c1)OCC(c1ccccc1)=C2c1ccc(OCCN2CCCC2)cc1 | Active
33 | CCC1(CC)Oc2cc(OC)ccc2C(c2ccc(O)cc2)=C1c1ccccc1 | Active
34 | COc1ccc2c(c1)OC(C)(C)[C@@H](c1ccccc1)[C@@H]2c1ccc(OCCN2CCCC2)cc1 [LEVORMELOXIFENE] | Active
35 | COc1ccc2c(c1)OC[C@H](c1ccccc1)[C@@H]2c1ccc(OCCN2CCCC2)cc1 (relative stereo) | Active
36 | CCC1(CC)Oc2cc(OC)ccc2[C@H](c2ccc(OCCN3CCCC3)cc2)[C@H]1c1ccccc1 | Active
37 | COc1ccc2c(c1)OC(C)(C)C(c1ccccc1)=C2c1ccc(O)cc1 | Active
38 | CCN(CC)CCOc1ccc(C2=C(c3ccccc3)C(C)(C)Oc3cc(OC)ccc32)cc1.Cl | Active

Tested on: Rattus norvegicus
Assay: Estrogenic activity in immature female rat assessed as mixture of leukocytes and epithelial cells at 10 mg/kg, po bid for 3 days
Type: functional, organism-based
Design: dose 10 mg/kg
Conditions: Epithelial cell
Method in brief: as §2

Row | SMILES | Activity
39 | COc1ccc2c(c1)OC[C@H](c1ccccc1)[C@@H]2c1ccc(OCCN2CCCC2)cc1 (relative stereo) | Active

Tested on: Rattus norvegicus
Assay: Antifertility activity in pregnant female albino rat assessed as implantation in both uterine horns on day 10 of pregnancy at 20 mg/kg/day, po for 5 days
Type: functional, organism-based
Conditions: not given
Method in brief: as §1

Row | SMILES | Activity
40 | Cc1ccc2c(c1)[C@@H](c1ccccc1)[C@@H](c1ccccc1)CO2 (relative stereo) | inactive
41 | COc1ccc(C2=C(c3ccccc3)C(C)(C)Oc3cc(O)ccc32)cc1 | inactive
42 | COc1ccc2c(c1)OC(C)(C)C(c1ccc(Cl)cc1)=C2c1ccc(O)cc1 | inactive
43 | CC1(C)Oc2ccccc2C(c2ccc(O)cc2)=C1c1ccccc1 | inactive
44 | CCC1(CC)Oc2cc(OC)ccc2C(c2ccc(O)cc2)=C1c1ccccc1 | inactive
45 | CCC1(CC)Oc2cc(OC)ccc2[C@@H](c2ccc(O)cc2)[C@H]1c1ccccc1 (relative stereo) | inactive
46 | COc1ccc2c(c1)OC(C)(C)[C@H](c1ccccc1)[C@H]2c1ccc(O)cc1 (relative stereo) | inactive
47 | COc1ccc(C2=C(c3ccc(OC)cc3)C(C)(C)Oc3cc(OC)ccc32)cc1 | inactive
48 | CCC1(CC)Oc2cc(OC)ccc2[C@@H](c2ccc(OCCN3CCCC3)cc2)[C@H]1c1ccccc1 | inactive
49 | COc1ccc2c(c1)OC(C)(C)C(c1ccccc1)=C2c1ccc(O)cc1 | inactive
50 | COc1ccc2c(c1)OC(C)(C)[C@@H](c1ccccc1)[C@H]2c1ccc(OCCN2CCCC2)cc1 | inactive
51 | Cc1ccc2c(c1)[C@H](c1ccccc1)[C@@H](c1ccccc1)CO2 (relative stereo) | inactive
52 | COc1ccc2c(c1)OC(C)(C)[C@H](c1ccccc1)[C@@H]2c1ccc(O)cc1 (relative stereo) | inactive

Tested on: Rattus norvegicus
Assay: Estrogenic activity in immature female rat assessed as diestrus smear with leukocytes and proestrus smear with nucleated and cornified cells at 5 mg/kg, po bid for 3 days
Type: functional, organism-based
Design: dose 5 mg/kg
Conditions: not given
Method in brief: as §2

Row | SMILES | Activity
53 | COc1ccc2c(c1)OC[C@H](c1ccccc1)[C@@H]2c1ccc(OCCN2CCCC2)cc1 (relative stereo) | Active

Tested on: Rattus norvegicus
Assay: Estrogenic activity in immature female rat assessed as uterine weight on day 4 at 5 mg/kg, po bid for 3 days (reference value: 13.6 +/- 0.8 mg)
Type: functional
Conditions: not given

Row | SMILES | Activity [mg]
54 | COc1ccc2c(c1)OC[C@H](c1ccccc1)[C@@H]2c1ccc(OCCN2CCCC2)cc1 (relative stereo) | 43.7

Tested on: Rattus norvegicus
Assay: Estrogenic activity in immature female rat assessed as vaginal opening at 5 mg/kg, po bid for 3 days
Type: functional, organism-based
Design: dose 5 mg/kg
Conditions: not given
Method in brief: as §3

Row | SMILES | Activity
55 | COc1ccc2c(c1)OC[C@H](c1ccccc1)[C@@H]2c1ccc(OCCN2CCCC2)cc1 (relative stereo) | Active

Tested on: Rattus norvegicus
Assay: Estrogenic activity in immature female rat assessed as diestrus smear with leukocytes and mixture of leukocytes,epithelial cells at 10 mg/kg, po bid for 3 days
Type: functional, organism-based
Design: dose 10 mg/kg
Conditions: not given
Method in brief: as §2

Row | SMILES | Activity
56 | COc1ccc2c(c1)OC[C@H](c1ccccc1)[C@H]2c1ccc(OCCN2CCCC2)cc1 (relative stereo) | Active
57 | CCN(CC)CCOc1ccc(C2=C(c3ccccc3)C(C)(C)Oc3cc(OC)ccc32)cc1.Cl | Active

From ChEMBL document CHEMBL3272087, “Antifertility agents. 12. Structure-activity relationship of 3,4-diphenylchromenes and -chromans” (1976)
